Assay outcomes: PubChem BioAssay, several laboratories
Redox H2O2 prof – compounds producing H2O2 with reducing agent – biochemical, NIH compound library profiling, artefact control for MLSCN library redox annotation, primary screen. DTT-dependent redox cycling H2O2, phenol red/HRP absorbance; 100% = 100 µM peroxide control, 0% = buffer. activation, % at 10 µM. AID 878, 2007. actives 0.03% (n = 200,000);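 active = activation of at least 50% relative to the plate's high and low controls in the primary single-dose screen; inactive = activation below 50%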;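 note: compound incubated with DTT at 0.8 mM final as the reducing agent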
Diaph inh CS – diaphorase inhibitors and chemical oxidizers, primary screen, counter-screen for diaphorase-coupled primary assays, biochemical, uHTS, resorufin fluorescence; diaphorase resazurin-to-resorufin fluorescence, NADH, 16 min; bacterial (C. kluyveri) enzyme, not human; inhibition, % at 20 µM; actives 0.69% (n = 190,000);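 active = primary screen inhibition at 20 µM above a set limit, cut at about 50% in these data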;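 note: plate controls were DMSO with full reaction for no effect and wells lacking NADH for full effect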
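Benchmarks: positive control wells lacking NADH, neutral wells with DMSO only. System: bacterial diaphorase enzyme (C. kluyveri). Input: 0.14 U/mL diaphorase, enzyme working solution. Detection: resorufin fluorescence, excitation 544 nm, emission 590 nm. Times: 16-min room-temperature incubation before reading.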
L major viab – Leishmania major promastigote growth inhibition, primary screen; Leishmania major promastigotes, resazurin fluorescence viability; inhibition, % at 10 µM; actives 9% (n = 200,000); AID 1063, 2008;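 note: promastigotes grown with compound for 44 hours at 28 °C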
PfG6PD inh – PfG6PD enzyme inhibitors, primary screen, biochemical, fluorescence intensity, uHTS; actives 0.78% (n = 350,000); PfGluPho enzyme, NADPH resazurin-diaphorase fluorescence; inhibition, % at 20 µM; glucose-6-phosphate dehydrogenase-6-phosphogluconolactonase (Plasmodium falciparum 3D7);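 active = inhibition reaching at least a set limit at 20 µM in the primary screen, cut at about 59% in these data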;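 note: 0% = DMSO wells with substrate and 100% = DMSO wells lacking glucose-6-phosphate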
Diaphorase act – compounds boosting diaphorase resazurin reduction – biochemical, uHTS, resorufin fluorescence, counter-screen for diaphorase-coupled primary assays, primary screen; activation factor at 20 µM; actives 0.005% (n = 190,000); Diaphorase/resazurin coupled assay, 16 min; stronger effect = higher value; 1 = vehicle wells, 0 = NADH-free wells;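 active = diaphorase activity raised at least twofold by the compound at 20 µM; inactive = activation factor below 2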
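Test system: Clostridium kluyveri diaphorase, purified enzyme; input: enzyme 0.07 U/mL final; buffer or medium: 50 mM HEPES pH 7.4 with 4.542 mM MgCl2, 0.005% Tween 20; also added: 0.114 mM NADH and 0.1 mM resazurin, final amounts; schedule: 16 min enzyme reaction, ambient temperature; technique: fluorescence of resorufin, 544 nm excitation, 590 nm emission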
G6PDH counter – L. mesenteroides G6PDH inhibitors, counter-screen for G6PDH-coupled screening assays, biochemical, Leuconostoc mesenteroides enzyme. actives 0.12% (n = 200,000). inhibition, % at 5 µM. glucose-6-phosphate dehydrogenase [Leuconostoc mesenteroides]. Purified L. mesenteroides G6PDH, diaphorase/resazurin coupled fluorescence, 45 min. AID 1020, 2008
An asterisk follows results filed as active; · = no result shown. Many of the other results were omitted from the sample, so hits are more common in it than they were. Cut-off read from the data, not from the text of the source, unless noted: active = inhibition above about 50%; inactive = the rest.

SMILES | Redox H2O2 prof | Diaph inh CS | L major viab | PfG6PD inh | Diaphorase act | G6PDH counter
CC(C)COc1cccc(C(=O)NC(=S)Nc2cccc(NC(=O)c3ccccc3Cl)c2)c1 | -0.6 | 27.1 | 80.2* | -5.5 | 0.7 | -11.4
COc1ccc(C2C(C(N)=O)=C(C)Nc3nc(-c4ccccc4Cl)nn32)c(OC)c1 (centres undefined) | -1.2 | 7.9 | -7.3 | 17.8 | 0.9 | -7.6
Cc1ccc(C2C(C#N)=C(N)Oc3cc(C)oc(=O)c32)o1 (centres undefined) | 0.0 | · | 100.4* | -12.6 | · | 7.4
Cc1ccccc1S(=O)(=O)NCc1ccc(N2CCN(C)CC2)cc1 | · | · | · | 8.1 | · | ·
CC(C(N)=O)N1C(=O)c2cccc3cccc1c23 (centres undefined) | 0.1 | 25.2 | -0.3 | 18.8 | 0.7 | 20.7
Cc1cccc(NC(=O)CN(C)C(=O)C2CCCC2)c1C | · | · | · | -3.4 | · | ·
CN(C)/C=C(\C#N)C(=O)Nc1ccc(O)cc1F | -0.1 | 20.1 | 0.8 | 13.2 | 0.8 | -1.2
COc1ccccc1NC(=S)N(CCN1CCOCC1)Cc1ccccc1F | -2.7 | 7.9 | 5.6 | -17.5 | 0.9 | 7.6
NS(=O)(=O)c1cccc(NC(=O)COC(=O)CCCc2c[nH]c3ccccc23)c1 | -0.3 | 30.8 | -2.9 | 1.9 | 0.7 | -0.2
Cc1cccc(C)c1N(CC(=O)N/N=C/c1cc(Br)c(C)o1)S(C)(=O)=O | 0.2 | 15.2 | 70.5* | 0.2 | 0.8 | 7.1
COc1ccc(C(=S)N2CCN(C)CC2)cc1 | 0.2 | 7.7 | 84.5* | 22.1 | 0.9 | 2.8
Cc1ccc(N(CC(=O)NCCSCc2ccco2)S(=O)(=O)c2ccc(F)cc2)cc1 | -0.1 | 37.4 | 69.4* | 6.0 | 0.6 | 13.6
OCCCNc1nc(-c2ccc(Cl)cc2)nc2ccccc12 | · | · | · | 36.7 | · | ·
CCOC(=O)c1c(-c2ccccc2)oc2ccc(O)c(CN3CCN(C)CC3)c12 | -0.8 | 2.9 | 88.7* | 0.6 | 1 | 1.4
O=C(CC1CC2CCC1C2)Nc1nc(-c2ccccn2)cs1 (centres undefined) | -1.8 | -4.0 | 100.0* | 26.6 | 1 | 5.4
COc1cc(CNCCc2c[nH]c3ccccc23)ccc1OCc1ccccc1F | -3.2 | -8.1 | 98.2* | 6.9 | 1.1 | -0.6
N#CC1=C(N)C2=CCCC[C@H]2[C@H](c2ccc(Br)cc2)C1(C#N)C#N | 0.6 | 14.1 | 77.7* | -2.0 | 0.9 | 14.4
COc1ccc(C2C(C(=O)c3ccccc3)=C(C)Nc3nc4ccccc4n32)c(OC)c1 (centres undefined) | 0.5 | 19.5 | 87.3* | -0.7 | 0.8 | 4.3
O=[N+]([O-])c1ccc(S(=O)(=O)NCCc2cn3ccccc3n2)cc1 | 0.5 | 14.9 | -7.7 | -16.4 | 0.9 | 13.3
O=C(Nc1nnc(-c2cccs2)o1)c1cccc(F)c1 | -3.8 | · | 93.6* | -10.7 | · | ·
CCOC(=O)C1(Cc2cccc(OC)c2)CCN(CC2CC=CCC2)CC1 (centres undefined) | -0.1 | 4.7 | 92.0* | -3.7 | 1 | 2.2
CC1CC(C)CN(CCOc2ccc(Br)cc2)C1 (centres undefined) | -0.6 | 2.9 | 82.3* | -5.0 | 1 | 4.0
CC(=O)Nc1ccc(NC(=O)CN2CCN(c3cccc(C(F)(F)F)c3)CC2)cc1 | -1.4 | 0.0 | 5.2 | 1.7 | 1 | 6.9
O=C(c1ccc2c(=O)n3c(nc2c1)CCCCC3)N1CCN(c2cccc(Cl)c2)CC1 | · | · | · | 7.8 | · | ·
O=c1c(Cl)c2oc3ccccc3nc-2c2ccccc12 | -0.5 | 11.8 | 81.3* | -3.9 | 0.9 | 18.1
SMILES | Redox H2O2 prof | Diaph inh CS | L major viab | PfG6PD inh | Diaphorase act | G6PDH counter
COc1cc2c(cc1OC)CN(C(=O)C1CCN(S(=O)(=O)c3ccccc3F)CC1)CC2 | · | · | · | -7.8 | · | ·
O=C(/C=C/c1ccccc1Cl)c1cccnc1 | 0.3 | 10.6 | 97.5* | 12.8 | 0.9 | 3.8
CCNC(=O)N(C)C[C@H]1N[C@@](Cc2ccccc2)(C(=O)OC)[C@H]2C(=O)N(C)C(=O)[C@@H]12 | · | · | · | -5.9 | · | ·
Nc1[nH]n2c(=O)c3c(nc2c1N=Nc1ccc(Cl)cc1)CCCC3 | 2.4 | 18.4 | 79.0* | -4.2 | 0.8 | 11.0
Cc1ccc(CNC(=S)N2CCOCC2)cc1 | 0.0 | -1.8 | -4.9 | 13.3 | 1 | 3.6
COc1ccc(NC(=O)COc2ccc(CNCCCN3CCOCC3)cc2OC)cc1 | -0.7 | -4.7 | -2.0 | -13.3 | 1 | 7.4
CC(NCCC(c1ccccc1)c1ccccc1)c1ccccc1 (centres undefined) | 0.3 | 8.7 | 80.9* | 0.9 | 0.9 | 16.0
CC(=O)c1ccccc1NC(=O)Cn1c(=O)cnc2ccccc21 | -0.2 | 15.9 | 58.5* | -8.2 | 0.8 | -2.8
O=[N+]([O-])c1ccc(OC/C=C2\Oc3ccc([N+](=O)[O-])cc3C2N2CCOCC2)cc1 (centres undefined) | 2.9 | 10.6 | 47.9 | 9.2 | 0.9 | -42.3
O=C(Nc1ccn(CCCN2CCC(N3CCOCC3)CC2)c(=O)n1)OCc1ccccc1 | · | · | · | 1.2 | · | ·
CC1(C)CC(=O)c2sc(NC(=O)c3ccccc3)nc2C1 | 4.0 | -3.0 | 8.0 | · | 1 | 9.3
O=C(CCCC(=O)N(c1ccc2c(c1)OCCO2)C(C(=O)NC1CCCCC1)c1ccc(Cl)cc1)Nc1ccccn1 (centres undefined) | -3.0 | 4.0 | 58.2* | -2.0 | 1 | -21.4
COC(=O)C1=C(C)N=C2SC(C#N)=C(N)N2C1c1ccc(OCc2ccccc2)cc1 (centres undefined) | 0.0 | 23.7 | 97.7* | -12.0 | 0.8 | -5.6
COc1ccc(NC(=O)CSc2nnc(C)n2N)cc1S(=O)(=O)N1CCCCC1 | · | · | · | -2.8 | · | ·
COCCn1c(-c2ccco2)csc1=Nc1cccnc1 | -0.2 | 11.7 | -10.2 | 24.3 | 0.9 | 7.2
CCn1cc(CNC(=O)c2cc(-c3cc(OC)ccc3OC)nc3ccccc23)c(C)n1 | -0.2 | 22.3 | 55.5* | -9.1 | 0.8 | -8.5
O=C(CSc1cccc[n+]1[O-])Nc1cc(S(=O)(=O)N2CCOCC2)ccc1Cl | -0.4 | 3.2 | 67.9* | -4.3 | 1 | 9.3
CC(Sc1nnc(-c2cccs2)n1-c1ccccc1)C(=O)NCc1ccc2c(c1)OCO2 (centres undefined) | 0.6 | 6.6 | 91.2* | 14.7 | 0.9 | 4.8
O=C(CSc1nnc(-c2ccc(S(=O)(=O)N3CCCC3)cc2)o1)N1CCCC1 | -0.3 | · | 0.5 | · | · | ·
O=C(c1nc(-c2ccccc2)n(-c2ccccc2)n1)N1CCN(S(=O)(=O)c2ccccc2)CC1 | -1.6 | -2.0 | 57.7* | 16.8 | 1 | 11.7
COc1ccc(-n2c(NC(=O)c3ccco3)c(C#N)c3nc4ccccc4nc32)cc1 | -0.5 | 70.3* | -12.6 | 15.4 | 0.3 | 42.4
CCOc1cc(C(=O)N2CCN(C/C=C/c3ccccc3)CC2)cc(OCC)c1OCC | 0.0 | 10.0 | 65.9* | 6.3 | 0.9 | 1.4
Cc1ccc(O)c(C(=O)c2cnc3c(c2)c(C)nn3-c2ccccc2)c1 | -0.6 | 21.6 | 76.8* | 2.2 | 0.8 | 5.5
COC(=O)c1scc(C)c1NS(=O)(=O)c1ccc(NC(C)=O)cc1 | · | · | · | -0.4 | · | ·
O=C(COC(=O)CC(c1ccccc1)c1ccccc1)Nc1c(F)cccc1F | 0.1 | 19.4 | 50.1* | · | 0.8 | 0.6
